The values below come from ChEMBL document CHEMBL2396608, “Thiazolylaminomannosides as potent antiadhesives of type 1 piliated Escherichia coli isolated from Crohn's disease patients” (J Med Chem, 2013).

Test [1] deals with Escherichia coli. The test is described as follows: Antiadhesive activity against type-1 piliated adherent-invasive Escherichia coli LF82 assessed as inhibition of guinea pig erythrocyte hemagglutination relative to heptylmannoside. In kind it is functional. In short, it runs like this:
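LF82 grown statically overnight in LB at 37 °C and washed three times in ice-cold PBS. Twofold compound dilutions, starting at 1 mM, made in 20 mM HEPES pH 7.4, 150 mM NaCl. Added 25 μL bacteria, then 50 μL guinea pig erythrocytes at 5%. Overnight on ice before read-out.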

Test [2] deals with Type 1 fimbrin D-mannose specific adhesin (Escherichia coli K-12) (UniProt P08191). The test is described as follows: Binding affinity to Escherichia coli FimH assessed as decrease in RNaseB binding after 1 hr by competitive ELISA. In short, it runs like this: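 Wells coated with RNaseB in bicarbonate buffer pH 9.6, overnight at 4 °C. Blocked with 3% BSA in PBST, 2 h at 37 °C. Inhibitors in PBST plus FimH at 0.07 μM, 1 h at room temperature. Detection used rabbit anti-FimH (1:2500, 1 h), then HRP anti-rabbit (1:5000, 1 h), then TMB for 2–5 min in the dark, stopped with 1N H₂SO₄. Absorbance read at 450 nm.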
(An ELISA detects its analyte on a solid surface through an enzyme-linked reagent.)

The test system of test [3] is Escherichia coli. The test can be described thus: Antiadhesive activity against type-1 piliated adherent-invasive Escherichia coli LF82 assessed as inhibition of bacterial adhesion to human T84 cells overexpressing CEACAM6 incubated for 1 hr prior to infection measured after 3 hrs. In kind it is functional, organism-based. In short, it runs like this: (§1)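 T84 cells seeded at 1.5 × 10⁵ cells/well and grown 48 h at 37 °C under 5% CO₂. Washed monolayers pretreated 1 h with inhibitor at final 0.1, 1, 10 or 100 μM (α-D-mannose 100–50000 μM), then infected 3 h with LB-grown LF82 at MOI 10 with inhibitor present. Cells lysed in 1% Triton X-100; CFU counted on LB agar. Residual adhesion given as % of untreated (means SEM).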

Test [4] has as its system Escherichia coli. The test can be described thus: Antiadhesive activity against type-1 piliated adherent-invasive Escherichia coli LF82 assessed as inhibition of bacterial adhesion to colonic tissue isolated from FVB/N transgenic mouse expressing human CEACAM6 after 1 hr. In kind it is functional, organism-based. In short, it runs like this:
(§2)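 Colons from 10–12-week-old FVB/N CEABAC10 mice (human CEACAM6 transgenic; anesthetized, killed by cervical dislocation) split into four loops. Each loop was injected with 100 μL holding 2 × 10⁵ LF82 with or without inhibitor at 0.01, 0.1, 1 or 10 μmol, then held 1 h at 37 °C, 5% CO₂. Loops were opened, washed four times in PBS, homogenized and plated on LB agar with ampicillin 100 μg/mL and erythromycin 20 μg/mL. CFU normalized to untreated (100%); n = 5–8 mice, means SEM.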

Test [5] concerns Escherichia coli. The test can be described thus: Ratio of compound activity to D-mannose activity for prevention of Escherichia coli LF82 adhesion to colonic tissue isolated from FVB/N transgenic mouse expressing human CEACAM6. In kind it is functional.
Test [6] relates to Escherichia coli. The test can be described thus: Antiadhesive activity against type-1 piliated adherent-invasive Escherichia coli LF82 assessed as decrease in residual bacterial adhesion to colonic tissue isolated from FVB/N transgenic mouse expressing human CEACAM6 at 0.1 umol after 1 hr relative to control. In kind it is functional. In short, it runs like this:
as §2

Test [7] relates to Escherichia coli. The test can be described thus: Antiadhesive activity against type-1 piliated adherent-invasive Escherichia coli LF82 assessed as inhibition of bacterial adhesion to human T84 cells overexpressing CEACAM6 at 0.1 to 100 uM incubated for 1 hr prior to infection measured after 3 hrs relative to heptylmannoside. In kind it is functional.
The test system of test [8] is Escherichia coli. The test can be described thus: Antiadhesive activity against type-1 piliated adherent-invasive Escherichia coli LF82 assessed as residual bacterial adhesion to human T84 cells overexpressing CEACAM6 at 0.1 uM incubated for 1 hr prior to infection measured after 3 hrs relative to control. In kind it is functional. In short, it runs like this:
as §1

Test [9] concerns Escherichia coli. The test is described as follows: Antiadhesive activity against type-1 piliated adherent-invasive Escherichia coli LF82 assessed as residual bacterial adhesion to human T84 cells overexpressing CEACAM6 at 1 uM incubated for 1 hr prior to infection measured after 3 hrs relative to control. In kind it is functional. In short, it runs like this: as §1
Test [10] has as its system Escherichia coli. The test is described as follows: Antiadhesive activity against type-1 piliated adherent-invasive Escherichia coli LF82 assessed as residual bacterial adhesion to human T84 cells overexpressing CEACAM6 at 10 uM incubated for 1 hr prior to infection measured after 3 hrs relative to control. In kind it is functional. In short, it runs like this:
as §1

In test [11] the target is Type 1 fimbrin D-mannose specific adhesin (Escherichia coli K-12, UniProt P08191). The test can be described thus: Binding affinity to Escherichia coli FimH assessed as dissociation constant by ITC analysis. On the technique in general: In ITC the heat of successive injections is recorded.
The test system of test [12] is Escherichia coli. The test is described as follows: Antiadhesive activity against type-1 piliated adherent-invasive Escherichia coli LF82 assessed as decrease in residual bacterial adhesion to colonic tissue isolated from FVB/N transgenic mouse expressing human CEACAM6 at 10 umol after 1 hr relative to control. In kind it is functional. In short, it runs like this: as §2

Test [13] concerns Escherichia coli. The test can be described thus: Antiadhesive activity against type-1 piliated adherent-invasive Escherichia coli LF82 assessed as residual bacterial adhesion to human T84 cells overexpressing CEACAM6 at 1000 uM incubated for 1 hr prior to infection measured after 3 hrs relative to control. In kind it is functional. In short, it runs like this:
as §1

In general, Kd refers to the concentration at which binding is half-saturated.

The structures appear in SMILES notation. Activity calls are given as the source filed them. The rule behind the calls is not given here.

Chain of Type 1 fimbrin D-mannose specific adhesin (Escherichia coli K-12) (P08191 whole entry): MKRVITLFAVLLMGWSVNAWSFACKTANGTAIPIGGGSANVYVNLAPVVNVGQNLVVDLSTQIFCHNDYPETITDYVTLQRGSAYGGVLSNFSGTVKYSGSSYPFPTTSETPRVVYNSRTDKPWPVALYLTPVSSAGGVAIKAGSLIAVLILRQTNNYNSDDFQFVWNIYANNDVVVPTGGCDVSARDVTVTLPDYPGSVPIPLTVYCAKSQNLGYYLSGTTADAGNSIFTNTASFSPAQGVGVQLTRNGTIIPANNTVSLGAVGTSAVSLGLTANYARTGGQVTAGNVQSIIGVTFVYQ
Chain of Type 1 fimbrin D-mannose specific adhesin (P08191 whole entry): as above

On to `CC(C)(C)C(=O)c1cnc(N[C@H]2O[C@H](CO)[C@@H](O)[C@H](O)[C@@H]2O)s1`, for which the “fold change (FC)” value with Escherichia coli [1] amounted to 0.9. Further, the Activity result in test [2] is “Dose-dependent effect”.
Regarding `CC(=O)c1cnc(N[C@H]2O[C@H](CO)[C@@H](O)[C@H](O)[C@@H]2O)s1`, the inhibition result in the test on Escherichia coli [3] is “Dose-dependent effect”. Besides, in the test with Escherichia coli [1], the “fold change (FC)” value was found to be 1.4. Also, in test [2], the Activity result was “Dose-dependent effect”.
`O=C(c1cnc(N[C@H]2O[C@H](CO)[C@@H](O)[C@H](O)[C@@H]2O)s1)C(F)(F)F`: the “fold change (FC)” value in the test with Escherichia coli [1] amounted to 1.7. In addition, the Activity result in test [2] was “Dose-dependent effect”.
In the same order, the values of `O=C(c1ccsc1)c1cnc(N[C@H]2O[C@H](CO)[C@@H](O)[C@H](O)[C@@H]2O)s1` are 0.3 and “Dose-dependent effect”.
In the same order, the values of `O=C(c1ccc([N+](=O)[O-])cc1)c1cnc(N[C@H]2O[C@H](CO)[C@@H](O)[C@H](O)[C@@H]2O)s1` are 0.7 and “Dose-dependent effect”.
Turning to `Cc1nc(-c2cnccn2)sc1C(=O)c1cnc(N[C@H]2O[C@H](CO)[C@@H](O)[C@H](O)[C@@H]2O)s1`, the inhibition result in the test with Escherichia coli [4] and in the test on Escherichia coli [3] was “Dose-dependent effect” in each case. For the same compound, the Ratio in the test on Escherichia coli [5] was found to be 10. For the same compound, the Activity in the test on Escherichia coli [6] was 65%; in the test on Escherichia coli [8], 57.6%; in test [2], “Dose-dependent effect”; in the test on Escherichia coli [9], 14%. Further, the entries for the “fold change (FC)” value with Escherichia coli [7] and in the test on Escherichia coli [1] were 0.01 and 0.2, respectively.
Consider `Cc1ccc(C(=O)c2cnc(N[C@H]3O[C@H](CO)[C@@H](O)[C@H](O)[C@@H]3O)s2)cc1`, for which the “fold change (FC)” value in the test with Escherichia coli [1] was 0.4. Further, in test [2], the Activity result was “Dose-dependent effect”.
For the compound `N#Cc1ccc(C(=O)c2cnc(N[C@H]3O[C@H](CO)[C@@H](O)[C@H](O)[C@@H]3O)s2)cc1`, in the test on Escherichia coli [1], the “fold change (FC)” value is 0.7. Besides, the Activity entry in [2] is “Dose-dependent effect”.
Turning to `CCCCCCCO[C@H]1O[C@H](CO)[C@@H](O)[C@H](O)[C@@H]1O`, the Activity in the test with Escherichia coli [10] worked out at 52.4%. The inhibition result in the test on Escherichia coli [3] is “Dose-dependent effect”. Besides, in test [11], the Kd turned out to be 7 nM. In addition, the result with Escherichia coli [9] was inactive.
As for `O=C(c1cccs1)c1cnc(N[C@H]2O[C@H](CO)[C@@H](O)[C@H](O)[C@@H]2O)s1`, the “fold change (FC)” value with Escherichia coli [1] was found to be 0.1. The Activity result in test [2] is “Dose-dependent effect”.
Take `O=C(c1ccc2ccccc2c1)c1cnc(N[C@H]2O[C@H](CO)[C@@H](O)[C@H](O)[C@@H]2O)s1`: the “fold change (FC)” value with Escherichia coli [1] turned out to be 2.3. Besides, in test [2], the Activity entry is “Dose-dependent effect”.
In the same order, the values of `O=C(c1cnc(N[C@H]2O[C@H](CO)[C@@H](O)[C@H](O)[C@@H]2O)s1)C12CC3CC(CC(C3)C1)C2` are 0.3 and “Dose-dependent effect”.
In the case of `OC[C@H]1O[C@H](O)[C@@H](O)[C@@H](O)[C@@H]1O`, the inhibition result in the test with Escherichia coli [4] and in the test with Escherichia coli [3] was “Dose-dependent effect” each time. The Activity in the test on Escherichia coli [12] was 41%; in the test on Escherichia coli [13], 51.6%.
In the case of `O=C(c1ccccc1)c1cnc(N[C@H]2O[C@H](CO)[C@@H](O)[C@H](O)[C@@H]2O)s1`, the “fold change (FC)” value with Escherichia coli [1] came to 0.4. The Activity entry in test [2] was “Dose-dependent effect”.
